Reference: ChEMBL document CHEMBL3822382 (Eur J Med Chem, 2016)
The source made the active and inactive calls. The rule behind the calls is not given here.

What was measured:
[1] = Growth inhibition of chicken cardiomyocytes after 48 hrs by MTT assay; conditions: Gallus gallus, Cardiomyocyte
In short: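 Chicken heart fibroblasts explanted from 10-day-old embryos, seeded at 10,000/well; cardiomyocytes seeded at 20,000/well. Dilution series given for 48 h, DMSO as control. MTT 0.5 mg/mL for 2 h, absorbance at 570/630 nm. Viability versus DMSO controls; IC50 from dose–response curves, mean of three independent experiments.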

[2] = Cell cycle arrest in human HCT116 cells expressing wild type p53 assessed as apoptotic index ratio at 100 nM after 24 hrs by propidium iodide staining-based flow cytometry relative to control; format: functional; conditions: HCT-116
[3] = Cell cycle arrest in human MCF7/Topo cells assessed as accumulation at S phase at 100 nM after 24 hrs by propidium iodide staining-based flow cytometry (reference value: 16%); format: functional
[4] = Cell cycle arrest in human HCT116 cells expressing wild type p53 assessed as accumulation at G2/M phase at 50 nM after 24 hrs by propidium iodide staining-based flow cytometry (reference value: 21%); format: functional; conditions: HCT-116
[5] = Cell cycle arrest in human HCT116 cells expressing wild type p53 assessed as accumulation at S phase at 50 nM after 24 hrs by propidium iodide staining-based flow cytometry (reference value: 15.3%); format: functional; conditions: HCT-116
[6] = Growth inhibition of human 518A2 cells after 24 hrs by MTT assay; format: functional, cell-based; conditions: 518A2, 24 h
In short: (§1)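 Cells seeded at 5000/well (Ea.hy926 10,000/well) and exposed for 24 h to dilution series of 100 µM–5 pM, with DMSO as solvent control. MTT (0.5 mg/mL final) for 2 h. Formazan dissolved in SDS/acetic acid/DMSO and read at 570 nm against a 630 nm background. Viability taken relative to DMSO controls; IC50 from dose–response curves, mean of four independent experiments.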

[7] = tested on: EA.hy 926; assay: Antivascular activity in human EAhy926 cells assessed as change in cell morphology from stretched to rounded form at 250 nM after 16 hrs by light microscopic analysis; format: functional, cell-based
In short: (§2)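 Ea.hy926 cells (100,000/well) were seeded on Matrigel-coated coverslips and allowed 12 h to form vessel-like networks. Test agent (CA-4 100 nM; indoles 250 nM) or DMSO was then added for 16 h, and networks were documented by light microscopy. Viability was checked by 2 h MTT (0.5 mg/mL) relative to DMSO controls.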

[8] = Cell cycle arrest in human HCT116 cells expressing wild type p53 assessed as accumulation at S phase at 100 nM after 24 hrs by propidium iodide staining-based flow cytometry (reference value: 15.3%); format: functional; conditions: HCT-116
[9] = Cell cycle arrest in human MCF7/Topo cells assessed as accumulation at G2/M phase at 100 nM after 24 hrs by propidium iodide staining-based flow cytometry (reference value: 31.6%); format: functional
[10] = tested on: EA.hy 926; assay: Antivascular activity in human EAhy926 cells assessed as induction of retraction of cells to nodes at 250 nM after 16 hrs by light microscopic analysis; format: functional, cell-based; in short: as §2
[11] = Cell cycle arrest in human MCF7/Topo cells assessed as G2/M index ratio at 100 nM after 24 hrs by propidium iodide staining-based flow cytometry relative to control; format: functional
[12] = Cell cycle arrest in human MCF7/Topo cells assessed as accumulation at subG1 phase at 100 nM after 24 hrs by propidium iodide staining-based flow cytometry (reference value: 4.6%); format: functional
[13] = Cell cycle arrest in human MCF7/Topo cells assessed as apoptotic index ratio at 100 nM after 24 hrs by propidium iodide staining-based flow cytometry relative to control; format: functional
[14] = Cell cycle arrest in human HCT116 cells expressing wild type p53 assessed as accumulation at G1 phase at 100 nM after 24 hrs by propidium iodide staining-based flow cytometry (reference value: 56.7%); format: functional; conditions: HCT-116
[15] = Cell cycle arrest in human HCT116 cells expressing wild type p53 assessed as accumulation at G1 phase at 50 nM after 24 hrs by propidium iodide staining-based flow cytometry (reference value: 56.7%); format: functional; conditions: HCT-116
[16] = Cell cycle arrest in human MCF7/Topo cells assessed as accumulation at G1 phase at 100 nM after 24 hrs by propidium iodide staining-based flow cytometry (reference value: 47.8%); format: functional
[17] = Cell cycle arrest in human HCT116 cells expressing wild type p53 assessed as accumulation at G2/M phase at 100 nM after 24 hrs by propidium iodide staining-based flow cytometry (reference value: 21%); format: functional; conditions: HCT-116
[18] = Cell cycle arrest in human HCT116 cells expressing wild type p53 assessed as accumulation at subG1 phase at 50 nM after 24 hrs by propidium iodide staining-based flow cytometry (reference value: 7.1%); format: functional; conditions: HCT-116
[19] = Growth inhibition of p53 null human HCT116 cells after 72 hrs by MTT assay; format: functional, cell-based; conditions: HCT-116, 72 h
In short: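 HCT-116 cells, p53 wild-type or p53-/-, seeded at 5000/well and treated 72 h with dilution series (100 µM–5 pM) or DMSO. MTT 0.5 mg/mL for 2 h, absorbance at 570/630 nm. Viability relative to DMSO controls; IC50 from dose–response curves, mean of three independent experiments ± S.D.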

[20] = Cytotoxicity against human EAhy926 cells assessed as cell viability at 250 nM after 16 hrs by MTT assay relative to control; format: cell-based, EA.hy 926; conditions: read-out: Activity
In short: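 Ea.hy926 cells (100,000/well) placed on Matrigel-coated coverslips and left 12 h to form networks, then given 250 nM for 16 h. Viability measured by 2 h incubation with 0.5 mg/mL MTT and formazan absorbance, calculated relative to DMSO controls.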

[21] = Growth inhibition of human KB-V1/Vbl cells after 24 hrs by MTT assay; format: functional; in short: as §1
[22] = Cell cycle arrest in human HCT116 cells expressing wild type p53 assessed as apoptotic index ratio at 50 nM after 24 hrs by propidium iodide staining-based flow cytometry relative to control; format: functional; conditions: HCT-116
[23] = Growth inhibition of human EAhy926 cells after 24 hrs by MTT assay; format: cell-based; conditions: EA.hy 926, 24 h; in short: as §1
[24] = Cell cycle arrest in human HCT116 cells expressing wild type p53 assessed as accumulation at subG1 phase at 100 nM after 24 hrs by propidium iodide staining-based flow cytometry (reference value: 7.1%); format: functional; conditions: HCT-116
[25] = Cell cycle arrest in human HCT116 cells expressing wild type p53 assessed as G2/M index ratio at 100 nM after 24 hrs by propidium iodide staining-based flow cytometry relative to control; format: functional; conditions: HCT-116
[26] = tested on: Chorioallantoic membrane; assay: Antivascular activity in fertilized white leghorn egg chorioallantoic membrane assessed as disruption of preformed blood vessel at 2.5 to 5 nmol after 24 to 48 hrs by stereomicroscopic analysis; format: functional, tissue-based; conditions: Gallus gallus
[27] = Growth inhibition of human 518A2 cells after 72 hrs by MTT assay; format: functional, cell-based; conditions: 518A2, 72 h
In short: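 5000 cells/well exposed for 72 h to dilution series of 100 µM–5 pM, with DMSO as solvent control. MTT 0.5 mg/mL final for 2 h, absorbance at 570/630 nm. Percentage viable cells taken versus DMSO controls; IC50 from dose–response curves, mean of four independent experiments.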

Row | Structure (SMILES) | IC50 [1] [µM] | Ratio [2] | Activity [3] [%] | Activity [4] [%] | Activity [5] [%] | IC50 [6] [µM] | Activity [7] | Activity [8] [%] | Activity [9] [%] | Activity [10] | Ratio [11] | Activity [12] [%] | Ratio [13] | Activity [14] [%] | Activity [15] [%] | Activity [16] [%] | Activity [17] [%] | Activity [18] [%] | IC50 [19] [µM] | viability at 16 h, 0.25 µM [20] [%] | also measured
1 | COc1cc(-c2ncn(C)c2-c2ccc3c(c2)c(Cl)cn3C)cc(Br)c1OC.Cl | 3.97 | 19.7 | 8.6 | 17.2 | 12.7 | 0.0519 | Active | 5.4 | 52.4 | Active | 5.5 | 24.6 | 21.1 | 9 | 53.9 | 14.4 | 59.7 | 16.2 | 0.0213 | > 90 | IC50 [21]: 0.0254 µM; Ratio [22]: 10.2; IC50 [23]: 0.0299 µM; Activity [24]: 25.9%; Ratio [25]: 17.9; Activity [26]: inactive; IC50 [27]: 0.0282 µM
2 | COc1cc(-c2ncn(C)c2-c2ccc3c(c2)c(Cl)cn3C)cc(OC)c1OC | 1.87 | 26.1 | 9.9 | 14.6 | 11.1 | 0.0654 | Active | 7.8 | 42.9 | Active | 3.9 | 30.7 | 27.2 | 9.3 | 43.6 | 16.5 | 50.5 | 30.6 | 0.0262 | > 90 | IC50 [21]: 0.026 µM; Ratio [22]: 24.4; IC50 [23]: 0.0246 µM; Activity [24]: 32.4%; Ratio [25]: 14.8; Activity [26]: inactive; IC50 [27]: 0.0182 µM
